Source: ChEMBL document CHEMBL1130267, “Regulation of retinoidal actions by diazepinylbenzoic acids. Retinoid synergists which activate the RXR-RAR heterodimers” (J Med Chem, 1997)

How the values were obtained:
HL-60 [1] = assay: Concentration which reduces by half the percentage of differentiated HL-60 cells induced by 1 x 10e-9 M Am80.; assay type: functional, cell-based; settings: Homo sapiens
Summary of the method: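 Antagonism in HL-60 cells cotreated with 1 × 10^-9 M Am80 for 4 days, with Am80 alone and test compound alone run in parallel. Cells were seeded at about 8 × 10⁴/mL in RPMI1640/5% FBS, and compounds came from 2 mM ethanol stocks (final ethanol <0.5%). NBT reduction (0.2% NBT, 200 ng/mL TPA, 20 min, 37 °C) was counted on ≥200 cells. IC50 is the concentration halving the % of differentiated cells. Run at least twice.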

HL-60 [2] = assay: Concentration which reduces by half the percentage of differentiated HL-60 cells; Inactive at 1 x 10e-6 M; assay type: functional, cell-based, Homo sapiens
[3] = biological target: T1, Retinoic acid receptor RXR-alpha (Homo sapiens, UniProt P19793); assay: Synergistic activity towards retinoid X receptor-alpha
T1 sequence (P19793 whole entry): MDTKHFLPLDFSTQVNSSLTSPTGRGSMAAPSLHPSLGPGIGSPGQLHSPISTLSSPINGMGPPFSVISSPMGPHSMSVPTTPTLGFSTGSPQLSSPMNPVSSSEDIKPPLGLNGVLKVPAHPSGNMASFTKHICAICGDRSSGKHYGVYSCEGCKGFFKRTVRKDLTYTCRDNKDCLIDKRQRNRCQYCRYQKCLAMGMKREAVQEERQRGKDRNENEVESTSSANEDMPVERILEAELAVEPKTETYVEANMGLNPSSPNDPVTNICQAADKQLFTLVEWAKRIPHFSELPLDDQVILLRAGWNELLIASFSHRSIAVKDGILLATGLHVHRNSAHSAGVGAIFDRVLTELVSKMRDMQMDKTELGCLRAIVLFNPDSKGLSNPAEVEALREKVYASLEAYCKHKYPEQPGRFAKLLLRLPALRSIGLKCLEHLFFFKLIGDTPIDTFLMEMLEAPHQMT

[4] = biological target: T2, Retinoic acid receptor RXR-beta (Homo sapiens, UniProt P28702); assay: Synergistic activity towards retinoid X receptor-beta
T2 sequence (P28702 whole entry): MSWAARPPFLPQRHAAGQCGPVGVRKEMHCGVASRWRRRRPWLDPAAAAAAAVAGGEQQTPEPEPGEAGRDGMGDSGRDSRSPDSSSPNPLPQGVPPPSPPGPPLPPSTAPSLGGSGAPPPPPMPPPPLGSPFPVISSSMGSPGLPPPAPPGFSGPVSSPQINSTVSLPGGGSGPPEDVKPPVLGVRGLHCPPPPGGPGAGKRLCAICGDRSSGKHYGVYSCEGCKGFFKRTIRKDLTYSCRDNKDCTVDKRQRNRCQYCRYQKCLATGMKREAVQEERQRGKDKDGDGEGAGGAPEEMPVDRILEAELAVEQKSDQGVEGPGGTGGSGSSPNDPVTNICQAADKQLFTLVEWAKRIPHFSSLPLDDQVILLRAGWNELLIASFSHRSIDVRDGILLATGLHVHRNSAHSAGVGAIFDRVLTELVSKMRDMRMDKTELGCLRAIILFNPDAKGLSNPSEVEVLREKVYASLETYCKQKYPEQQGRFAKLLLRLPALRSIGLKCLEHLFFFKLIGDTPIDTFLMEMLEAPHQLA

[5] = biological target: T3, Retinoic acid receptor beta (Homo sapiens, UniProt P10826); assay: Synergistic activity towards retinoic acid receptor-beta
T3 sequence (P10826 whole entry): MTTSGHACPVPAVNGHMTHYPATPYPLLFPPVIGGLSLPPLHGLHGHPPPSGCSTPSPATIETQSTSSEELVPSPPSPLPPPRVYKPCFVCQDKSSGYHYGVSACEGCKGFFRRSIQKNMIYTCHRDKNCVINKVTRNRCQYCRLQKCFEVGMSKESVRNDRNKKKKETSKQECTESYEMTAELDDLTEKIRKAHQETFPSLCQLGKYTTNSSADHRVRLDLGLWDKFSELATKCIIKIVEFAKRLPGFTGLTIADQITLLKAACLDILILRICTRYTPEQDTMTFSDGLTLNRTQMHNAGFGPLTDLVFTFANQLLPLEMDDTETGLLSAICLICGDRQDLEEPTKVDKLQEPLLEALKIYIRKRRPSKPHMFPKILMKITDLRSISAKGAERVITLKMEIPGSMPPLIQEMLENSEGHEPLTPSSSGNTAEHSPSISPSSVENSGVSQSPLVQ
Summary of the method: (§1)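 Filter binding competition on the MBP-fused RARβ ligand-binding domain against 20 nM [³H]Am80. The IC50 for halving specific binding was converted to Ki via Ki = IC50/(1 + [L]/Kd).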

[6] = biological target: T4, Retinoic acid receptor alpha (Homo sapiens, UniProt P10276); assay: Synergistic activity towards retinoic acid receptor-alpha
T4 sequence (P10276 whole entry): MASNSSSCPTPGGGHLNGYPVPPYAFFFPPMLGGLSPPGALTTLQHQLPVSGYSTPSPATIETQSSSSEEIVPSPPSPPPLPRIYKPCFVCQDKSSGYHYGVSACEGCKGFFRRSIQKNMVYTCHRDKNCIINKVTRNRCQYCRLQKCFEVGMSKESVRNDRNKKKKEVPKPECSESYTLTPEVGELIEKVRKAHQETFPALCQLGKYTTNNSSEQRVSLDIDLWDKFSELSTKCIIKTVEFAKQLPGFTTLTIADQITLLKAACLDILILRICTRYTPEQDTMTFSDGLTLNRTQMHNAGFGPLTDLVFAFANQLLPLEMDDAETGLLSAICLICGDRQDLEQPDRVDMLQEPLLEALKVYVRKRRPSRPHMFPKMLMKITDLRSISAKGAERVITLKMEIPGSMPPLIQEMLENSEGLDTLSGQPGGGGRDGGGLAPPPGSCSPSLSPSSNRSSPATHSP
Summary of the method: (§2)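 Competitive nitrocellulose filter binding to recombinant RARα ligand-binding domain fused to maltose-binding protein, using 8 nM [³H]Am80 as tracer. IC50 for displacement of specific binding was converted to Ki by Ki = IC50/(1 + [L]/Kd).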

[7] = biological target: T5, Retinoic acid receptor RXR-gamma (Homo sapiens, UniProt P48443); assay: Synergistic activity towards retinoid X receptor-gamma
T5 sequence (P48443 whole entry): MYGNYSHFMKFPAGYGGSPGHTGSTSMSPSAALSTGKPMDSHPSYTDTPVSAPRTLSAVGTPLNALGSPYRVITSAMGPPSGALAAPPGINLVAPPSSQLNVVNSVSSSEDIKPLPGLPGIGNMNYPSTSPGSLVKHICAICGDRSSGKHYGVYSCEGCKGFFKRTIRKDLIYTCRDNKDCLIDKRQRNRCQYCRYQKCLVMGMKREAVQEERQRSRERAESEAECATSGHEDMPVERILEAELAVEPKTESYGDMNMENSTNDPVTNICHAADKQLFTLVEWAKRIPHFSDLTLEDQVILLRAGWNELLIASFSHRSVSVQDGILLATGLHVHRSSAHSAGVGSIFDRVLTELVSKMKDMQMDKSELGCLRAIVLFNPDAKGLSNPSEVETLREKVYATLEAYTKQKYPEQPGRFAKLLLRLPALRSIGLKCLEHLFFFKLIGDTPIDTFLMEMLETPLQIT

HL-60 [8] = assay: Concentration of a compound which induces HL-60 cell differentiation to the extent of 50%; inactive below 1.0E-6M test compound; assay type: functional, cell-based, Homo sapiens
[9] = biological target: T6, Retinoic acid receptor gamma (Homo sapiens, UniProt P13631); assay: Antagonistic activity towards retinoic acid receptor-gamma; assay type: functional
T6 sequence (P13631 whole entry): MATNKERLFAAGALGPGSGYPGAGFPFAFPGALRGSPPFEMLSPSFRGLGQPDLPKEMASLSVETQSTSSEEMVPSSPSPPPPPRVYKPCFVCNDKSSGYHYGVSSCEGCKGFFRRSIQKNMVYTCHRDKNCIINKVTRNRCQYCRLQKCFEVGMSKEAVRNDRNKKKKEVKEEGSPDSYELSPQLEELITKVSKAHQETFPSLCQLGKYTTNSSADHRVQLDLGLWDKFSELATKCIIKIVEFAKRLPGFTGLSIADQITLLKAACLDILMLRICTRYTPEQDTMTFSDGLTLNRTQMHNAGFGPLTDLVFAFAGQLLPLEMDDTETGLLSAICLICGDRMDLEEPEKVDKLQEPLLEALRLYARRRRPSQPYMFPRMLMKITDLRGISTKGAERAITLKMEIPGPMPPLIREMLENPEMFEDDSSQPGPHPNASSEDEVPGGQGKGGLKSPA
Summary of the method: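 Recombinant RARγ in a nitrocellulose filter competitive binding assay with 4 nM [³H]-9-cis-retinoic acid (diluted with cold ligand to 8 Ci/mmol). Ki = IC50/(1 + [L]/Kd).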

[10] = biological target: T1, Retinoic acid receptor RXR-alpha; assay: Antagonistic activity towards retinoid X receptor-alpha; assay type: functional
[11] = biological target: T2, Retinoic acid receptor RXR-beta; assay: Antagonistic activity towards retinoid X receptor-beta; assay type: functional
[12] = biological target: T4, Retinoic acid receptor alpha; assay: Antagonistic activity towards retinoic acid receptor-alpha; assay type: functional; summary of the method: as §2
[13] = biological target: T5, Retinoic acid receptor RXR-gamma; assay: Antagonistic activity towards retinoid X receptor-gamma; assay type: functional
[14] = biological target: T3, Retinoic acid receptor beta; assay: Antagonistic activity towards retinoic acid receptor-beta; assay type: functional; summary of the method: as §1

With `CN1c2cc3c(cc2N=C(c2ccc(C(=O)O)cc2)c2c1ccc1ccccc21)C(C)(C)CCC3(C)C` as the compound, how does the IC50 (HL-60 [1]) read?
Its IC50 is 120 nM.

With `CC(C)c1cc2c(cc1C(C)C)N(C)c1ccccc1C(c1ccc(C(=O)O)cc1)=N2` as the compound, how does the IC50 (HL-60 [2]) read?
Its IC50 is “Not Active”.

What does the source list for `CC1(C)CCC(C)(C)c2cc3c(cc21)Cc1ccccc1N=C3c1ccc(C(=O)O)cc1`?
Ki [3]: 1800 nM; Ki [4]: 790 nM; Ki [5]: 810 nM; Ki [6]: 1600 nM; Ki [7]: 1000 nM

How did the IC50 (HL-60 [1]) turn out when `CN1c2ccc(C(C)(C)C)cc2N=C(c2ccc(C(=O)O)cc2)c2ccccc21` was run?
The IC50 was over 1000 nM.

`CN1c2cc3c(cc2N=C(c2ccc(C(=O)O)cc2)c2cc4c(cc21)C(C)(C)CCC4(C)C)C(C)(C)CCC3(C)C` was tested. Which IC50 (HL-60 [1]) did it give?
Its IC50 is 830 nM.

`CC1(C)CCC(C)(C)c2cc3c(cc21)NC(=O)CN=C3c1ccc(C(=O)O)cc1` was tested. Which EC50 (HL-60 [8]) did it give?
The EC50 was “Not Active”.

How did the Ki [9] turn out when `CN1c2cc3c(cc2N=C(c2ccc(C(=O)O)cc2)c2ccc4ccccc4c21)C(C)(C)CCC3(C)C` was run?
The Ki was 490 nM.

What about the Ki [10] of the same compound?
The Ki was 3800 nM.

And the Ki [11]?
Its Ki is 1700 nM.

What about the Ki [12] of the same compound?
The Ki was 1300 nM.

What about the Ki [13] of the same compound?
The Ki was 1500 nM.

And the IC50 (HL-60 [1])?
Its IC50 is 36 nM.

What about the Ki [14] of the same compound?
The Ki was 500 nM.

What does the source list for `CN1c2ccccc2N=C(c2ccc(C(=O)O)cc2)c2cc3c(cc21)C(C)(C)CCC3(C)C`?
Ki [3]: 1900 nM; Ki [4]: 640 nM; Ki [5]: 680 nM; Ki [7]: 1000 nM

`CC1c2ccccc2N=C(c2ccc(C(=O)O)cc2)c2cc3c(cc21)C(C)(C)CCC3(C)C` (centres undefined) was tested. Which Ki [6] did it give?
Its Ki is 2000 nM.

What does the source list for `CC1(C)CCC(C)(C)c2cc3c(cc21)Oc1ccccc1N=C3c1ccc(C(=O)O)cc1`?
Ki [3]: 3800 nM; Ki [4]: 1200 nM; Ki [5]: 320 nM; Ki [6]: 980 nM; Ki [7]: 2100 nM

For `CN1c2ccccc2N=C(c2ccc(C(=O)O)cc2)c2cc(C(C)(C)C)ccc21`, which EC50 (HL-60 [8]) is on record?
The EC50 was “Not Active”.

With `CCCCCCCN1c2cc3c(cc2N=C(c2ccc(C(=O)O)cc2)c2ccccc21)C(C)(C)CCC3(C)C` as the compound, how does the IC50 (HL-60 [1]) read?
Its IC50 is 210 nM.

Which IC50 (HL-60 [1]) does the source give for `CN1c2cc3c(cc2N=C(c2ccc(C(=O)O)cc2)c2ccc4cc5ccccc5cc4c21)C(C)(C)CCC3(C)C` here?
Its IC50 is 320 nM.

For `CN1c2ccccc2N=C(c2ccc(C(=O)O)cc2)c2cc(-c3ccccc3)ccc21`, which EC50 (HL-60 [8]) is on record?
Its EC50 is “Not Active”.

For `CN1c2cc3c(cc2N=C(c2ccc(C(=O)O)cc2)c2c1c1ccccc1c1ccccc21)C(C)(C)CCC3(C)C`, which IC50 (HL-60 [1]) is on record?
The IC50 was 350 nM.

What does the source list for `CC1(C)CCC(C)(C)c2cc3c(cc21)Sc1ccccc1N=C3c1ccc(C(=O)O)cc1`?
Ki [3]: 900 nM; Ki [4]: 400 nM; Ki [5]: 320 nM; Ki [6]: 900 nM; Ki [7]: 620 nM

Which IC50 (HL-60 [1]) does the source give for `CCCN1c2cc3c(cc2N=C(c2ccc(C(=O)O)cc2)c2ccccc21)C(C)(C)CCC3(C)C` here?
Its IC50 is 130 nM.

How did the EC50 (HL-60 [8]) turn out when `CN1c2ccccc2N=C(c2ccc(C(=O)O)cc2)c2ccccc21` was run?
The EC50 was “Not Active”.

With `CN1c2ccccc2N=C(c2ccc(C(=O)O)cc2)c2cc(Br)ccc21` as the compound, how does the EC50 (HL-60 [8]) read?
The EC50 was “Not Active”.

How did the Ki [12] turn out when `CN1c2cc3c(cc2N=C(c2ccc(C(=O)O)cc2)c2ccccc21)C(C)(C)CCC3(C)C` was run?
Its Ki is 1400 nM.

And the IC50 (HL-60 [1])?
The IC50 was 150 nM.

And the Ki [14]?
Its Ki is 220 nM.

How did the IC50 (HL-60 [2]) turn out when `CN1c2ccc(C34CC5CC(CC(C5)C3)C4)cc2N=C(c2ccc(C(=O)O)cc2)c2ccccc21` was run?
Its IC50 is “Not Active”.
